Reference: ChEMBL document CHEMBL4814044, “Design and synthesis, biological evaluation of bis-(1,2,3- and 1,2,4)-triazole derivatives as potential antimicrobial and antifungal agents” (2021)
Calls of active or inactive are those of the source. The rule behind the calls is not given here.

Legend:
Assay type in all cases: functional
[1] = test system: Staphylococcus aureus; test: Antibacterial activity against Staphylococcus aureus MTCC 96 assessed as bacterial growth inhibition by microdilution method
How it was run: (§1)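 Broth microdilution against Gram-positive and Gram-negative strains. The endpoint is the minimal inhibitory concentration, in µg/ml.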

[2] = test system: Bacillus subtilis; test: Antibacterial activity against Bacillus subtilis MTCC 441 assessed as bacterial growth inhibition by microdilution method; how it was run: as §1
[3] = test system: Pseudomonas aeruginosa; test: Antibacterial activity against Pseudomonas aeruginosa MTCC 424 assessed as bacterial growth inhibition by microdilution method; how it was run: as §1
[4] = test system: Escherichia coli; test: Antibacterial activity against Escherichia coli MTCC 443 assessed as bacterial growth inhibition by microdilution method; how it was run: as §1
[5] = test system: Aspergillus niger; test: Antifungal activity against Aspergillus niger MTCC 404 assessed as zone of inhibition at 16.8 uM incubated for 2 days by cross streak plate method; settings: MTCC 404, 48 h, time 2 day, read-out: IZ
How it was run: (§2)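 Fungal strain (A. niger MTCC 404 or S. cerevisiae MTCC 1344) was incubated with the compound for 2 days at 37 °C. Growth inhibition was then assessed by the cross streak plate method.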

[6] = test system: Aspergillus niger; test: Antifungal activity against Aspergillus niger MTCC 404 assessed as zone of inhibition at 25.2 uM incubated for 2 days by cross streak plate method; settings: MTCC 404, 48 h, time 2 day, read-out: IZ; how it was run: as §2
[7] = test system: Aspergillus niger; test: Antifungal activity against Aspergillus niger MTCC 404 assessed as zone of inhibition at 33.7 uM incubated for 2 days by cross streak plate method; settings: MTCC 404, 48 h, time 2 day, read-out: IZ; how it was run: as §2
[8] = test system: Saccharomyces cerevisiae; test: Antifungal activity against Saccharomyces cerevisiae MTCC 1344 assessed as zone of inhibition at 16.8 uM incubated for 2 days by cross streak plate method; settings: MTCC 1344, 48 h, time 2 day, read-out: IZ; how it was run: as §2
[9] = test system: Saccharomyces cerevisiae; test: Antifungal activity against Saccharomyces cerevisiae MTCC 1344 assessed as zone of inhibition at 25.2 uM incubated for 2 days by cross streak plate method; settings: MTCC 1344, 48 h, time 2 day, read-out: IZ; how it was run: as §2
[10] = test system: Saccharomyces cerevisiae; test: Antifungal activity against Saccharomyces cerevisiae MTCC 1344 assessed as zone of inhibition at 33.7 uM incubated for 2 days by cross streak plate method; settings: MTCC 1344, 48 h, time 2 day, read-out: IZ
How it was run: (§3)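 S. cerevisiae MTCC 1344 cultures were incubated for 2 days at 37 °C and then tested by the cross streak plate method.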

[11] = Antioxidant activity assessed as DPPH radical scavenging activity
[12] = test system: Aspergillus niger; test: Antifungal activity against Aspergillus niger MTCC 404 assessed as zone of inhibition at 17.2 uM incubated for 2 days by cross streak plate method; settings: MTCC 404, 48 h, time 2 day, read-out: IZ; how it was run: as §2
[13] = test system: Aspergillus niger; test: Antifungal activity against Aspergillus niger MTCC 404 assessed as zone of inhibition at 25.9 uM incubated for 2 days by cross streak plate method; settings: MTCC 404, 48 h, time 2 day, read-out: IZ; how it was run: as §2
[14] = test system: Aspergillus niger; test: Antifungal activity against Aspergillus niger MTCC 404 assessed as zone of inhibition at 34.5 uM incubated for 2 days by cross streak plate method; settings: MTCC 404, 48 h, time 2 day, read-out: IZ; how it was run: as §2
[15] = test system: Saccharomyces cerevisiae; test: Antifungal activity against Saccharomyces cerevisiae MTCC 1344 assessed as zone of inhibition at 17.2 uM incubated for 2 days by cross streak plate method; settings: MTCC 1344, 48 h, time 2 day, read-out: IZ; how it was run: as §2
[16] = test system: Saccharomyces cerevisiae; test: Antifungal activity against Saccharomyces cerevisiae MTCC 1344 assessed as zone of inhibition at 25.9 uM incubated for 2 days by cross streak plate method; settings: MTCC 1344, 48 h, time 2 day, read-out: IZ; how it was run: as §2
[17] = test system: Saccharomyces cerevisiae; test: Antifungal activity against Saccharomyces cerevisiae MTCC 1344 assessed as zone of inhibition at 34.5 uM incubated for 2 days by cross streak plate method; settings: MTCC 1344, 48 h, time 2 day, read-out: IZ; how it was run: as §3
[18] = test system: Aspergillus niger; test: Antifungal activity against Aspergillus niger MTCC 404 assessed as zone of inhibition at 18.3 uM incubated for 2 days by cross streak plate method; settings: MTCC 404, 48 h, time 2 day, read-out: IZ; how it was run: as §2
[19] = test system: Aspergillus niger; test: Antifungal activity against Aspergillus niger MTCC 404 assessed as zone of inhibition at 27.5 uM incubated for 2 days by cross streak plate method; settings: MTCC 404, 48 h, time 2 day, read-out: IZ; how it was run: as §2
[20] = test system: Aspergillus niger; test: Antifungal activity against Aspergillus niger MTCC 404 assessed as zone of inhibition at 36.6 uM incubated for 2 days by cross streak plate method; settings: MTCC 404, 48 h, time 2 day, read-out: IZ; how it was run: as §2
[21] = test system: Saccharomyces cerevisiae; test: Antifungal activity against Saccharomyces cerevisiae MTCC 1344 assessed as zone of inhibition at 18.3 uM incubated for 2 days by cross streak plate method; settings: MTCC 1344, 48 h, time 2 day, read-out: IZ; how it was run: as §2
[22] = test system: Saccharomyces cerevisiae; test: Antifungal activity against Saccharomyces cerevisiae MTCC 1344 assessed as zone of inhibition at 27.5 uM incubated for 2 days by cross streak plate method; settings: MTCC 1344, 48 h, time 2 day, read-out: IZ; how it was run: as §2
[23] = test system: Saccharomyces cerevisiae; test: Antifungal activity against Saccharomyces cerevisiae MTCC 1344 assessed as zone of inhibition at 36.6 uM incubated for 2 days by cross streak plate method; settings: MTCC 1344, 48 h, time 2 day, read-out: IZ; how it was run: as §3
[24] = test system: Aspergillus niger; test: Antifungal activity against Aspergillus niger MTCC 404 assessed as zone of inhibition at 15.9 uM incubated for 2 days by cross streak plate method; settings: MTCC 404, 48 h, time 2 day, read-out: IZ; how it was run: as §2
[25] = test system: Aspergillus niger; test: Antifungal activity against Aspergillus niger MTCC 404 assessed as zone of inhibition at 23.9 uM incubated for 2 days by cross streak plate method; settings: MTCC 404, 48 h, time 2 day, read-out: IZ; how it was run: as §2
[26] = test system: Aspergillus niger; test: Antifungal activity against Aspergillus niger MTCC 404 assessed as zone of inhibition at 31.8 uM incubated for 2 days by cross streak plate method; settings: MTCC 404, 48 h, time 2 day, read-out: IZ; how it was run: as §2
[27] = test system: Saccharomyces cerevisiae; test: Antifungal activity against Saccharomyces cerevisiae MTCC 1344 assessed as zone of inhibition at 15.9 uM incubated for 2 days by cross streak plate method; settings: MTCC 1344, 48 h, time 2 day, read-out: IZ; how it was run: as §2
[28] = test system: Saccharomyces cerevisiae; test: Antifungal activity against Saccharomyces cerevisiae MTCC 1344 assessed as zone of inhibition at 23.9 uM incubated for 2 days by cross streak plate method; settings: MTCC 1344, 48 h, time 2 day, read-out: IZ; how it was run: as §2
[29] = test system: Saccharomyces cerevisiae; test: Antifungal activity against Saccharomyces cerevisiae MTCC 1344 assessed as zone of inhibition at 31.8 uM incubated for 2 days by cross streak plate method; settings: MTCC 1344, 48 h, time 2 day, read-out: IZ; how it was run: as §2
[30] = test system: Aspergillus niger; test: Antifungal activity against Aspergillus niger MTCC 404 assessed as zone of inhibition at 14.8 uM incubated for 2 days by cross streak plate method; settings: MTCC 404, 48 h, time 2 day, read-out: IZ; how it was run: as §2
[31] = test system: Aspergillus niger; test: Antifungal activity against Aspergillus niger MTCC 404 assessed as zone of inhibition at 22.2 uM incubated for 2 days by cross streak plate method; settings: MTCC 404, 48 h, time 2 day, read-out: IZ; how it was run: as §2
[32] = test system: Aspergillus niger; test: Antifungal activity against Aspergillus niger MTCC 404 assessed as zone of inhibition at 29.7 uM incubated for 2 days by cross streak plate method; settings: MTCC 404, 48 h, time 2 day, read-out: IZ; how it was run: as §2
[33] = test system: Saccharomyces cerevisiae; test: Antifungal activity against Saccharomyces cerevisiae MTCC 1344 assessed as zone of inhibition at 14.8 uM incubated for 2 days by cross streak plate method; settings: MTCC 1344, 48 h, time 2 day, read-out: IZ; how it was run: as §2
[34] = test system: Saccharomyces cerevisiae; test: Antifungal activity against Saccharomyces cerevisiae MTCC 1344 assessed as zone of inhibition at 22.2 uM incubated for 2 days by cross streak plate method; settings: MTCC 1344, 48 h, time 2 day, read-out: IZ; how it was run: as §2
[35] = test system: Saccharomyces cerevisiae; test: Antifungal activity against Saccharomyces cerevisiae MTCC 1344 assessed as zone of inhibition at 29.7 uM incubated for 2 days by cross streak plate method; settings: MTCC 1344, 48 h, time 2 day, read-out: IZ; how it was run: as §2

Row | SMILES | MIC [1] | MIC [2] | MIC [3] | MIC [4] | zone of inhibition at 16.8 µM [5] | zone of inhibition at 25.2 µM [6] | zone of inhibition at 33.7 µM [7] | zone of inhibition at 16.8 µM [8] | zone of inhibition at 25.2 µM [9] | zone of inhibition at 33.7 µM [10] | Activity [11] | other results
1 | O=C(CSc1nnc(-c2ccccc2OCc2cn(-c3ccccc3)nn2)n1Cc1ccccc1)c1ccc(Cl)cc1 | 9.5 µg/mL | 5 µg/mL | 8.8 µg/mL | 9.1 µg/mL | 1.5 mm | 3 mm | 3 mm | 2 mm | 3 mm | 3 mm | inactive | –
2 | O=C(Sc1nnc(-c2ccccc2OCc2cn(-c3ccc(Cl)cc3)nn2)n1Cc1ccccc1)c1ccccc1 | 4.1 µg/mL | 6.5 µg/mL | 7.3 µg/mL | 6.1 µg/mL | – | – | – | – | – | – | inactive | zone of inhibition at 17.2 µM [12]: 5.3 mm; zone of inhibition at 25.9 µM [13]: 6 mm; zone of inhibition at 34.5 µM [14]: 7.6 mm; zone of inhibition at 17.2 µM [15]: 5 mm; zone of inhibition at 25.9 µM [16]: 7 mm; zone of inhibition at 34.5 µM [17]: 7.4 mm
3 | O=C(CSc1nnc(-c2ccccc2OCc2cn(-c3ccccc3)nn2)n1-c1ccccc1)c1ccccc1 | 9.8 µg/mL | 4.9 µg/mL | 9.1 µg/mL | 9.8 µg/mL | – | – | – | – | – | – | inactive | zone of inhibition at 18.3 µM [18]: 2.1 mm; zone of inhibition at 27.5 µM [19]: 3 mm; zone of inhibition at 36.6 µM [20]: 3 mm; zone of inhibition at 18.3 µM [21]: 1.5 mm; zone of inhibition at 27.5 µM [22]: 2 mm; zone of inhibition at 36.6 µM [23]: 3 mm
4 | O=C(CSc1nnc(-c2ccccc2OCc2cn(-c3ccc(Cl)cc3)nn2)n1Cc1ccccc1)c1ccc(Cl)cc1 | 8 µg/mL | 4 µg/mL | 8.2 µg/mL | 8.5 µg/mL | – | – | – | – | – | – | inactive | zone of inhibition at 15.9 µM [24]: 2 mm; zone of inhibition at 23.9 µM [25]: 2 mm; zone of inhibition at 31.8 µM [26]: 3 mm; zone of inhibition at 15.9 µM [27]: 2 mm; zone of inhibition at 23.9 µM [28]: 2 mm; zone of inhibition at 31.8 µM [29]: 3 mm
5 | O=C(CSc1nnc(-c2ccccc2OCc2cn(-c3ccc(Cl)cc3)nn2)n1Cc1ccccc1)c1ccc(Br)cc1 | 8.5 µg/mL | 4.4 µg/mL | 8.1 µg/mL | 9 µg/mL | – | – | – | – | – | – | inactive | zone of inhibition at 14.8 µM [30]: 2 mm; zone of inhibition at 22.2 µM [31]: 2 mm; zone of inhibition at 29.7 µM [32]: 3 mm; zone of inhibition at 14.8 µM [33]: 1.5 mm; zone of inhibition at 22.2 µM [34]: 2 mm; zone of inhibition at 29.7 µM [35]: 3 mm
6 | O=C(CSc1nnc(-c2ccccc2OCc2cn(-c3ccc(Cl)cc3)nn2)n1Cc1ccccc1)c1ccccc1 | 9.7 µg/mL | 5.2 µg/mL | 9 µg/mL | 10 µg/mL | 6 mm | 8 mm | 8.2 mm | 5.8 mm | 5.7 mm | 7 mm | inactive | –
